{
  "source": "ChEMBL document CHEMBL2151001",
  "about": "“Indiacens A and B: prenyl indoles from the myxobacterium Sandaracinus amylolyticus” (2012)",
  "assay_type_in_all_cases": "functional",
  "key": {"[1]": {"test_system": "Mucor hiemalis", "test": "Antimicrobial activity against Mucor hiemalis by serial dilution method", "summary_of_the_method": "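Fungal MIC by serial dilution in 96-well plates. Organism cultivated in MYC medium (1.0% phytone peptone, 1.0% glucose, 1.19% HEPES, pH 7.0) at 30 °C, 160 rpm.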"}, "[2]": {"test": "Antimicrobial activity against Arthrobacter rubellus by serial dilution method", "summary_of_the_method": "(§1)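 MIC by serial dilution in 96-well plates. Test bacteria grown in EBS medium (0.5% peptone, 0.5% glucose, 0.1% meat extract, 0.1% yeast extract, 50 mM HEPES, pH 7.0) at 30 °C with shaking at 160 rpm.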"}, "[3]": {"test_system": "Pimelobacter simplex", "test": "Antimicrobial activity against Nocardioides simplex by serial dilution method", "summary_of_the_method": "as §1"}, "[4]": {"test_system": "Mycobacterium lacticola", "test": "Antimicrobial activity against Mycobacterium lacticola by serial dilution method", "summary_of_the_method": "as §1"}, "[5]": {"test_system": "Mycolicibacterium diernhoferi", "test": "Antimicrobial activity against Mycobacterium diernhoferi by serial dilution method", "summary_of_the_method": "as §1"}, "[6]": {"test_system": "Stutzerimonas stutzeri", "test": "Antimicrobial activity against Pseudomonas stutzeri by serial dilution method", "summary_of_the_method": "as §1"}, "[7]": {"test_system": "Chromobacterium violaceum", "test": "Antimicrobial activity against Chromobacterium violaceum by serial dilution method", "summary_of_the_method": "as §1"}, "[8]": {"test_system": "Escherichia coli", "test": "Antimicrobial activity against Escherichia coli expressing mutant TOLC by serial dilution method"}},
  "data": [
    {"smiles": "C=C(C)/C=C/c1cccc2[nH]cc(C=O)c12", "note": "[INDIACEN A]", "values": [
      {"measurement": "MIC", "setting": "[1]", "value": 16.6, "unit": "µg/mL"},
      {"measurement": "MIC", "setting": "[2]", "value": 16.6, "unit": "µg/mL"},
      {"measurement": "MIC", "setting": "[3]", "value": 8.3, "unit": "µg/mL"},
      {"measurement": "MIC", "setting": "[4]", "value": 16.6, "unit": "µg/mL"},
      {"measurement": "MIC", "setting": "[5]", "value": 16.6, "unit": "µg/mL"},
      {"measurement": "MIC", "setting": "[6]", "value": "> 33", "unit": "µg/mL"},
      {"measurement": "MIC", "setting": "[7]", "value": 16.6, "unit": "µg/mL"},
      {"measurement": "MIC", "setting": "[8]", "value": 16.6, "unit": "µg/mL"}
    ]},
    {"smiles": "CC(/C=C/c1cccc2[nH]cc(C=O)c12)=C\\Cl", "note": "[INDIACEN B]", "values": [
      {"measurement": "MIC", "setting": "[1]", "value": 16.6, "unit": "µg/mL"},
      {"measurement": "MIC", "setting": "[2]", "value": 0.8, "unit": "µg/mL"},
      {"measurement": "MIC", "setting": "[3]", "value": 3.3, "unit": "µg/mL"},
      {"measurement": "MIC", "setting": "[4]", "value": 33, "unit": "µg/mL"},
      {"measurement": "MIC", "setting": "[5]", "value": "> 33", "unit": "µg/mL"},
      {"measurement": "MIC", "setting": "[6]", "value": 33, "unit": "µg/mL"},
      {"measurement": "MIC", "setting": "[7]", "value": 33, "unit": "µg/mL"},
      {"measurement": "MIC", "setting": "[8]", "value": 33, "unit": "µg/mL"}
    ]}
  ]
}
